Measured values taken from ChEMBL document CHEMBL1137054, “Synthesis of 5'-substituted fluoro-neplanocin A analogues: importance of a hydrogen bonding donor at 5'-position for the inhibitory activity of S-adenosylhomocysteine hydrolase” (Bioorg Med Chem Lett, 2004).

Columns and labels:
Col2 = assay: Concentration required for 50% inhibition of Col2 cell line (human colon carcinoma cells); type: functional, cell-based
How it was run: (§1)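 Cytotoxicity in cultured human cancer cells (Col2 colon carcinoma; A549 lung carcinoma). Cells were exposed to serial dilutions of compound, and the value is the concentration giving 50% survival.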

Adenosylhomocysteinase = Adenosylhomocysteinase (Homo sapiens, UniProt P23526); assay: Inhibitory activity against enzyme S-adenosyl-homocysteine hydrolase of human placenta
A549 = assay: Concentration required for 50% inhibition of A549 cell line (human lung carcinoma cells); type: functional, cell-based; how it was run: as §1

Sequence of Adenosylhomocysteinase (P23526 whole entry): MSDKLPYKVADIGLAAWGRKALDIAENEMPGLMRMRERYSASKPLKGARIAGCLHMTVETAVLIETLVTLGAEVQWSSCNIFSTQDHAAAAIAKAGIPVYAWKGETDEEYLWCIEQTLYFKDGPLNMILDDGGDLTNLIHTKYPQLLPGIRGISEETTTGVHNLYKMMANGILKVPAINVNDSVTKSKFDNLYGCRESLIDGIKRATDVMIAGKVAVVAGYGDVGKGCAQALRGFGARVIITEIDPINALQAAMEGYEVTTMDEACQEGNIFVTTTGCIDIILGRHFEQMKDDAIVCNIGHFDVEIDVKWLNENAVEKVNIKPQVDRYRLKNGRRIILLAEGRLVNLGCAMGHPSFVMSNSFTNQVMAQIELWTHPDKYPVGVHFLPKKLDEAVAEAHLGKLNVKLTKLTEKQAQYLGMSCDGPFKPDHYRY

IC50 (Col2) [µM] | IC50 (Adenosylhomocysteinase) [µM] | IC50 (A549) [µM] | SMILES
35.9 | > 100 | 53 | [N-]=[N+]=NCC1=C(F)[C@@H](n2cnc3c(N)ncnc32)[C@H](O)[C@@H]1O
39.2 | 12.7 | 42.8 | NCC1=C(F)[C@@H](n2cnc3c(N)ncnc32)[C@H](O)[C@@H]1O
> 100 | > 100 | > 100 | Nc1ncnc2c1ncn2[C@@H]1C(F)=C(CF)[C@@H](O)[C@H]1O
> 100 | 97.3 | > 100 | Nc1ncnc2c1ncn2[C@@H]1C(F)=C(CS)[C@@H](O)[C@H]1O
1.4 | 0.48 | 4.6 | Nc1ncnc2c1ncn2[C@@H]1C(F)=C(CO)[C@@H](O)[C@H]1O [FLUORO-NEPLANOCIN A]
